The target in data set [1] is pyruvate dehydrogenase kinase (Sus scrofa). Put plainly: In vitro inhibitory activity against Pyruvate dehydrogenase kinase by primary enzymatic assay.
In data set [2] the target is Pyruvate dehydrogenase kinase (Homo sapiens, UniProt Q15119+Q15120+Q16654+Q15118). Put plainly: […] inhibion of pyruvate dehydrogenase kinase, increased oxidation of lactate. Format: functional. A digest of the protocol: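 Human fibroblasts, modified Ofenstein assay: conversion of [14C]lactate to 14CO2, taken as activation of the PDH complex. EC50 in μM ± standard error.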

The target of data set [3] is T1, Pyruvate dehydrogenase kinase (Rattus norvegicus) (UniProt Q63065+A6IPZ9+Q64536+O54937). Put plainly: In vivo inhibition of pyruvate dehydrogenase kinase, reduced lactate level in normal 24 hr r fasted rats at 300 umol/kg oral dose. Format: functional, organism-based. Also noted: scale not given: the % may be the effect or the level left.
A short description of data set [4]: The area under the curve of compound was measured at the dose of 300 umol/kg. Format: ADME, organism-based. The settings on record: rat, in vivo. A digest of the protocol:
(§1)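 Oral dosing at 30, 100 and 300 μmol/kg. Blood plasma concentrations followed to give peak concentration and estimated half-life.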

Data set [5] in a line: The maximum concentration of compound was measured at the dose of 300 umol/kg. Also noted: dose 300 umol/kg. The note with it: rat, in vivo. Format: ADME, organism-based. The gist of the method: as §1
Data set [6] in a line: The time to reach maximum concentration of compound was measured at the dose of 300 umol/kg. The settings on record: rat, in vivo. The class given is ADME, organism-based. The gist of the method: as §1
In data set [7] the target is T1, Pyruvate dehydrogenase kinase (Rattus norvegicus). Put plainly: In vivo inhibition of pyruvate dehydrogenase kinase, reduced lactate level in normal 24 hr r fasted rats at 100 umol/kg oral dose. The class given is functional, organism-based. Also noted: scale not given: the % may be the effect or the level left.
The nature of data set [8]: The time to reach maximum concentration of compound was measured at the dose of 100 umol/kg. The class given is ADME, organism-based. The note with it: rat, in vivo. The gist of the method: as §1
The target in data set [9] is T1, Pyruvate dehydrogenase kinase (Rattus norvegicus). Put plainly: In vivo inhibition of pyruvate dehydrogenase kinase, reduced lactate level in normal 24 hr r fasted rats at 30 umol/kg oral dose. Format: functional, organism-based. Also noted: scale not given: the % may be the effect or the level left.
A short description of data set [10]: The area under the curve of compound was measured at the dose of 100 umol/kg. The settings on record: rat, in vivo. The class given is ADME, organism-based. The gist of the method: as §1
Data set [11] in a line: The maximum concentration of compound was measured at the dose of 100 umol/kg. Also noted: dose 100 umol/kg. The note with it: rat, in vivo. The class given is ADME, organism-based. A digest of the protocol: as §1
Data set [12] can be described thus: The biological half life the compound was measured at the dose of 100 umol/kg. Format: ADME, organism-based. The note with it: rat, in vivo. The gist of the method:
as §1

Data set [13] concerns the target T1, Pyruvate dehydrogenase kinase (Rattus norvegicus). Put plainly: In vivo inhibition of pyruvate dehydrogenase kinase, reduced lactate level in normal 24 hr r fasted rats at 3 umol/kg oral dose. The class given is functional, organism-based. Also noted: scale not given: the % may be the effect or the level left.
The target is the same in data set [14]. Put plainly: In vivo inhibition of pyruvate dehydrogenase kinase, reduced lactate level in normal 24 hr r fasted rats at 1 umol/kg oral dose. Also noted: scale not given: the % may be the effect or the level left. The class given is functional, organism-based.
Data set [15] shares this target. Put plainly: In vivo inhibition of pyruvate dehydrogenase kinase, reduced lactate level in normal 24 hr r fasted rats at 10 umol/kg oral dose. The class given is functional, organism-based. Also noted: scale not given: the % may be the effect or the level left.
Data set [16] has the same target. Put plainly: In vivo inhibition of pyruvate dehydrogenase kinase, reduced lactate level in normal 24 hr r fasted rats at 1 mmol/kg oral dose. Also noted: scale not given: the % may be the effect or the level left. Format: functional, organism-based.
Data set [17] shares this target. Put plainly: In vivo inhibition of pyruvate dehydrogenase kinase, reduced lactate level in normal 24 hr r fasted rats at 300 umol/kg oral dose; Not active. Format: functional, organism-based.
Data set [18] in a line: The area under the curve of compound was measured at the dose of 30 umol/kg. Format: ADME, organism-based. The note with it: rat, in vivo. A digest of the protocol:
as §1

Data set [19] in a line: The time to reach maximum concentration of compound was measured at the dose of 30 umol/kg. Format: ADME, organism-based. The settings on record: rat, in vivo. A digest of the protocol: as §1
A short description of data set [20]: The biological half life the compound was measured at the dose of 30 umol/kg. The class given is ADME, organism-based. The note with it: rat, in vivo. The gist of the method:
as §1

The nature of data set [21]: The maximum concentration of compound was measured at the dose of 30 umol/kg. Format: ADME, organism-based. Also noted: dose 30 umol/kg. The settings on record: rat, in vivo. A digest of the protocol:
as §1

For data set [22], the target named is T1, Pyruvate dehydrogenase kinase (Rattus norvegicus). Put plainly: In vivo inhibition of pyruvate dehydrogenase kinase, reduced lactate level in normal 24 hr r fasted rats at 100 uMmol/kg oral dose. Format: functional, organism-based. Also noted: dose or concentration left out as unconfirmed.

SMILES strings stand for the structures. Activity calls are given as the source filed them. No cut-off for these calls is given here.

Consider `C[C@@](O)(C(=O)Nc1ccc(S(=O)(=O)F)cc1Cl)C(F)(F)F`, for which the IC50 in [1] came to 77 nM.

In turn, `C[C@@](O)(C(=O)Nc1ccccc1)C(F)(F)F` gave an IC50 in data set [1] of 35000 nM.

For the molecule `C[C@@](O)(C(=O)NC1CCCCC1)C(F)(F)F`, the IC50 in data set [1] was 6200 nM.

Turning to `C[C@@H]1CN(C(=O)[C@@](C)(O)C(F)(F)F)[C@@H](C)CN1Cc1ccccc1`, the IC50 in data set [1] was 82 nM.

On to `C[C@](O)(C(=O)NC1CCCCC1)C(F)(F)F`, for which, in data set [1], the IC50 was 200000 nM.

The molecule `C[C@](O)(C(=O)Nc1ccccc1Cl)C(F)(F)F` returned an IC50 in data set [1] of 9800 nM.

Molecule `C[C@@](O)(C(=O)Nc1ccc(C(=O)c2ccccc2)cc1Cl)C(F)(F)F` registered an IC50 in data set [1] of 110 nM.

On to `C[C@@](O)(C(=O)Nc1ccc(S(=O)(=O)N2CCNCC2)cc1Cl)C(F)(F)F`, for which the EC50 in [2] turned out to be 17000 nM. For the same molecule, in data set [3], the Control stood at 72%. This molecule displayed an AUC in data set [4] of 670 µM·h. The IC50 in data set [1] was determined as 55 nM. The molecule further came in with a Cmax in data set [5] of 53.8 µM. Further, the Tmax in [6] came to 6 h.

For the molecule `C[C@@](O)(C(=O)Nc1ccc(C(=O)O)cc1Cl)C(F)(F)F`, the Control turned out to be 70% in [7] and 98% in data set [9]. Also, the Tmax in data set [8] worked out at 0.5 h. The molecule also came in with an EC50 in [2] of 1400 nM. The molecule further registered an IC50 in data set [1] of 90 nM. In data set [10], this molecule came in with an AUC of 143 µM·h. For the same molecule, in data set [11], the Cmax amounted to 87.3 µM. In data set [12], the half-life is 4.6 h.

On to `C[C@@H]1CN(C(=O)[C@@](C)(O)C(F)(F)F)CCN1C(=O)OCc1ccccc1`, for which the IC50 in data set [1] was determined as 21 nM.

Take `C[C@@H]1CN(C(=O)[C@@](C)(O)C(F)(F)F)[C@@H](C)CN1C(=O)c1ccc(C#N)cc1`: the Control in [13] was found to be 90%; in data set [14], 87%; in data set [15], 74%. In data set [2], the EC50 is 57 nM. The IC50 in data set [1] amounted to 16.5 nM.

On to `C[C@@](O)(C(=O)N1CCN(C(=O)c2ccc(C#N)cc2)CC1)C(F)(F)F`, for which the IC50 in data set [1] is 6700 nM.

With `O=C([O-])C(Cl)Cl.[Na+]`, in data set [16], the Control is 70%.

In turn, `C[C@@](O)(C(=O)Nc1ccc(S(=O)(=O)N2CCCCC2)cc1)C(F)(F)F` returned a half-inhibitory concentration (IC50) in data set [1] of 9300 nM.

As to `CC(O)(C(=O)Nc1ccc(C(=O)c2ccccc2)cc1)C(F)(F)F` (single isomer, unassigned), the Control entry in data set [17] is “inactive”.

For `C[C@@](O)(C(=O)Nc1ccccc1Cl)C(F)(F)F`, the Control result in data set [17] was “inactive”. The molecule also showed an EC50 in data set [2] of 5400 nM. For the same molecule, the IC50 in data set [1] turned out to be 300 nM.

Turning to `C[C@@H]1CN(C(=O)[C@@](C)(O)C(F)(F)F)CCN1C(=O)c1ccc(C#N)cc1`, in [2], the EC50 came out at 250 nM. The same molecule gave an AUC in data set [18] of 196 µM·h. In addition, the Tmax in [19] was determined as 1.25 h. The molecule further showed an IC50 in data set [1] of 79 nM. For the same molecule, the values for the Control in data set [9], in data set [15] and in data set [22] were 60%, 90% and 67%, respectively. For the same molecule, the half-life in data set [20] is 3 h. The Cmax in [21] worked out at 23.8 µM.

`COC(=O)c1ccc(NC(=O)[C@@](C)(O)C(F)(F)F)c(Cl)c1` gave an IC50 in data set [1] of 120 nM.

In the case of `C[C@@](O)(C(=O)Nc1ccc(C(=O)N2CCCCC2)cc1Cl)C(F)(F)F`, the Control entry in data set [17] was “inactive”. The molecule also showed an EC50 in data set [2] of 590 nM. In addition, in data set [1], the IC50 was 1500 nM.

One may read the IC50 as the concentration that inhibits the measured activity by half. Broadly, the EC50 is the concentration giving half of the maximal effect. Usually AUC stands for the area under the concentration-time curve, a measure of exposure. The term Cmax denotes the peak of the concentration-time curve. The Tmax is the time from dosing to the highest level. By half-life is commonly meant how long it takes for the measured level to halve.

The record behind these values is ChEMBL document CHEMBL1132309, “(R)-3,3,3-Trifluoro-2-hydroxy-2-methylpropionamides are orally active inhibitors of pyruvate dehydrogenase kinase” (J Med Chem, 1999).
